Test results: PubChem BioAssay
Results filed as inconclusive are left out.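 How the source made its calls, unless noted: active means cell viability at or below a set limit in both duplicate runs, the limit being the all-compound median minus 4 SD (cut at about 23% in these data, passing the limit was not always enough); inconclusive means no clear call, values can overlap the other calls; inactive means the rest.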

Assays:
[1] = OD615 S. cerevisiae growth inhibition, permissive medium, pilot counter-assay, permissive growth control for S. cerevisiae lifespan shortening project (AID 705;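 active means growth inhibition above 25% in both replicates, a cutoff set 3 SD above the mean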); conditions: OD615, 24 h, at 10 µM, active compounds read high
How it was run: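 System: S. cerevisiae with engineered DeaD lifespan system / Measured by: absorbance (optical density) at 615 nm / Read-out: reduction in yeast growth (OD615) / Times: 4 h cell pre-growth, 24 h exposure at 30 °C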

[2] = Restrictive medium S. cerevisiae growth inhibition, OD615, pilot screen of yeast lifespan reduction project, restrictive growth control (AID 706;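 active means growth inhibition above a set limit, 3 SD over mean compound inhibition, in both replicates, cut at about 43% in these data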;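 further: modified DeaD lifespan yeast strain shifted to restrictive glucose medium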); conditions: OD615, 48 h, at 10 µM, active compounds read high
How it was run: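 System: Engineered S. cerevisiae DeaD strain | Buffer or medium: Glucose-based CSMM-D restrictive medium | Schedule: 4 h pre-incubation, 48 h exposure at 30 °C | Technique: Optical density at 615 nm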

[3] = viability gain of MRP-1-high H69AR cells under doxorubicin, pilot screen, MRP-1 activator project, CellTiter-Glo, duplicate (AID 807;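 active means viability increase at or above a cutoff of the median across tested compounds plus 3 SD, cut at about 8.5% in these data, passing the limit was not always enough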;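 further: compound pretreatment 18-22 h then 72 h combined with doxorubicin; 0% = doxorubicin alone and 100% = vehicle without doxorubicin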); conditions: H69AR viability with doxorubicin, CellTiter-Glo luminescence; at 10 µM; active compounds read high
[4] = growth suppression of beta-catenin knockout HCT116, pilot screen, human colon tumor cells (AID 823); conditions: CellTiter-Glo, 60 h, at 10 µM, active compounds read low;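 further: 0% = wells killed by 20 µM Hyamine and 100% = untreated DMSO cell wells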
[5] = growth suppression of PTEN-deleted HCT116, pilot screen, cell-based, HCT116 clonal line, CellTiter-Glo (AID 824;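 active means viability at or below 27.92% in each of two runs, the all-compound median minus 4 SD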;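 further: 0% = 20 µM Hyamine control and 100% = vehicle cell control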); conditions: 60 h, at 10 µM, active compounds read low
[6] = inhibitors of the yeast RAM network, pilot screen, dse1pr::URA3 reporter, 5-FOA selection (AID 869;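 active means inhibition over a set limit, the all-compound mean plus 3 SD, in both replicate runs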;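 further: 0% = DMSO wells with no growth and 100% = 10 µM 1-NA-PP1 with full growth; RAM network block rescues cells from 5-FOA so hits raise OD615 growth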); conditions: S. cerevisiae dse1pr::URA3 5-FOA growth, OD615, 2 d; at 10 µM; active compounds read high; strain carries analog-sensitive mutant Cbk1 kinase
[7] = RAM signaling pathway blockade in yeast – S. cerevisiae, Pdr1DBD-CYC8 efflux-inhibited sensitized strain, primary screen (AID 1298;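 active means RAM network inhibition above 8.4% in each of two replicates, 3 SD over the compound average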;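 further: 0% = DMSO untreated cells without growth and 100% = 10 µM 1-NA-PP1 full growth; higher means more yeast growth rescued from 5-FOA killing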); conditions: S. cerevisiae cbk1-as DSE1-URA3 strain, 5-FOA growth OD615, 2 d; at 50 µM; active compounds read high

Cc1cccc(NC(=O)C2CCCN2S(=O)(=O)c2cccc3cccnc23)c1 (stereo not drawn)
inactive: growth inhibition [1] -13% | growth inhibition [2] -6.59% | viability increase [3] -3.17% | viability [4] 85.3% | viability [5] 84% | inhibition [6] 0.065% | RAM network inhibition [7] 1.73%

COc1ccc2[nH]c(C)c(CCN3C(=O)C4CC=CCC4C3=O)c2c1 (stereo not drawn)
inactive: growth inhibition [1] -14.4% | growth inhibition [2] -15.3% | viability increase [3] 0.77% | viability [4] 105% | viability [5] 89.2% | inhibition [6] 0.55% | RAM network inhibition [7] 2.77%

N#CCn1c(C2CCCCC2)nc2ccccc2c1=O
inactive: growth inhibition [1] -27% | growth inhibition [2] -22.9% | viability increase [3] -4.23% | viability [4] 90.2% | viability [5] 84.5% | inhibition [6] 0.79% | RAM network inhibition [7] 3.71%

O=C(COC(=O)C1CCCO1)Nc1cccc(C(F)(F)F)c1 (stereo not drawn)
inactive: growth inhibition [1] -22.8% | growth inhibition [2] -15.9% | viability increase [3] 0% | viability [4] 91.8% | viability [5] 94.5% | inhibition [6] 1.63% | RAM network inhibition [7] 2.45%

COCCCNc1oc(-c2ccccc2F)nc1C#N
inactive: growth inhibition [1] -13.2% | growth inhibition [2] -15.9% | viability increase [3] 2.02% | viability [4] 105% | viability [5] 97.2% | inhibition [6] -0.74% | RAM network inhibition [7] 0.89%

COc1ccc(-c2cc(C(F)F)n3ncc(C(=O)N4CCN(C(=O)c5ccco5)CC4)c3n2)cc1
inactive: growth inhibition [1] -2.55% | growth inhibition [2] -0.9% | viability increase [3] -5.07% | viability [4] 74.5% | viability [5] 72.6% | inhibition [6] 0.475% | RAM network inhibition [7] 10.2%

O=C(c1ccc(Br)o1)N1CCN=C1SCc1cccnc1
inactive: growth inhibition [1] -14.4% | growth inhibition [2] -6.34% | viability increase [3] 2.52% | viability [4] 90.4% | viability [5] 87.6% | inhibition [6] 2.11% | RAM network inhibition [7] 3.23%

CCC(C)C1C(C#N)=C(N)Oc2n[nH]c(-c3ccccc3)c21 (stereo not drawn)
inactive: growth inhibition [1] -4.81% | growth inhibition [2] -3.89% | viability increase [3] -2.23% | viability [4] 97.3% | viability [5] 94.3% | inhibition [6] 1.06% | RAM network inhibition [7] 5.9%

CN1C(=O)CS(=O)c2ccc(C(=O)NC3CC3)cc21 (stereo not drawn)
inactive: growth inhibition [1] 1.7% | growth inhibition [2] -0.875% | viability increase [3] -2.2% | viability [4] 99.4% | viability [5] 95.4% | inhibition [6] 2.25% | RAM network inhibition [7] -1.59%

CCNc1nc(C)cc(COC)c1C#N
inactive: growth inhibition [1] -6.41% | growth inhibition [2] -0.29% | viability increase [3] -0.27% | viability [4] 97.7% | viability [5] 102% | inhibition [6] 1.4% | RAM network inhibition [7] -0.06%

Cc1nnc(SCC(=O)N2CCOCC2)n1C
inactive: growth inhibition [1] -6.97% | growth inhibition [2] -18% | viability increase [3] -0.95% | viability [4] 106% | viability [5] 101% | inhibition [6] 2.25% | RAM network inhibition [7] 2.02%

COc1cccc(C(=O)Nc2ccc3nc(N4CCOCC4)cc(C)c3c2)c1
inactive: growth inhibition [1] -7.63% | growth inhibition [2] 0.38% | viability increase [3] -6.58% | viability [4] 95.7% | viability [5] 85.9% | inhibition [6] 0.845% | RAM network inhibition [7] 2.45%

O=S(=O)(NCCc1csc(-c2cccnc2)n1)c1ccc(Cl)s1
inactive: growth inhibition [1] -15.7% | growth inhibition [2] 13.1% | viability increase [3] 0.96% | viability [4] 87.6% | viability [5] 85.5% | inhibition [6] 1.76% | RAM network inhibition [7] 3.12%

Cn1c(=O)[nH]c(=O)c2c1nc(CN1CCOCC1)n2Cc1ccc(F)cc1
inactive: growth inhibition [1] -6.42% | growth inhibition [2] -18.4% | viability increase [3] -3.24% | viability [4] 98.5% | viability [5] 93.4% | inhibition [6] 2.65% | RAM network inhibition [7] 2.15%

CCN1CCCC1CNC(=O)Cn1cnc2sc(C)c(S(=O)(=O)N3CCC(C)CC3)c2c1=O (stereo not drawn)
inactive: growth inhibition [1] -4.5% | growth inhibition [2] -14.6% | viability increase [3] -4.44% | viability [4] 104% | viability [5] 84% | inhibition [6] 2.9% | RAM network inhibition [7] 4.06%

COc1ccccc1-c1c(C)nn2c(NCCN3CCCC3)cc(C)nc12
inactive: growth inhibition [1] -3.48% | growth inhibition [2] 0.235% | viability increase [3] -1.54% | viability [4] 87.1% | viability [5] 92.6% | inhibition [6] 0.815% | RAM network inhibition [7] 2.33%

CC1CCCN(C(=O)c2ccc3c(c2)C(=O)N(CCC2=CCCCC2)C3=O)C1 (stereo not drawn)
inactive: growth inhibition [1] -5.42% | growth inhibition [2] -30.7% | viability increase [3] -0.25% | viability [4] 87.5% | viability [5] 83.8% | inhibition [6] 0.28% | RAM network inhibition [7] 3.27%

CCOc1ccc(N(CC(=O)Nc2ccc(OC)cc2)S(=O)(=O)c2c(C)noc2C)cc1
inactive: growth inhibition [1] -8.01% | growth inhibition [2] -2.61% | viability increase [3] -3.3% | viability [4] 83.5% | viability [5] 73.9% | inhibition [6] 3.53% | RAM network inhibition [7] 4.12%

O=C(Nc1nccs1)C1CCCN(S(=O)(=O)c2cccc3cccnc23)C1 (stereo not drawn)
inactive: growth inhibition [1] -3.46% | growth inhibition [2] 11.8% | viability increase [3] -1.85% | viability [4] 71.2% | viability [5] 68.6% | inhibition [6] 1.6% | RAM network inhibition [7] 4.95%
